Source: ChEMBL document CHEMBL4308858 (Eur J Med Chem, 2018)
Activity calls are given as the source filed them. The rule behind the calls is not given here.

What was measured:
Anoctamin-2 = target: T1, Anoctamin-2 (Homo sapiens, UniProt Q9NQ90); assay: Inhibition of YFP-fused ANO2 (unknown origin) expressed in FRT cells after 20 mins by fluorescence quenching method; type: cell-based
T1 sequence (Q9NQ90 whole entry): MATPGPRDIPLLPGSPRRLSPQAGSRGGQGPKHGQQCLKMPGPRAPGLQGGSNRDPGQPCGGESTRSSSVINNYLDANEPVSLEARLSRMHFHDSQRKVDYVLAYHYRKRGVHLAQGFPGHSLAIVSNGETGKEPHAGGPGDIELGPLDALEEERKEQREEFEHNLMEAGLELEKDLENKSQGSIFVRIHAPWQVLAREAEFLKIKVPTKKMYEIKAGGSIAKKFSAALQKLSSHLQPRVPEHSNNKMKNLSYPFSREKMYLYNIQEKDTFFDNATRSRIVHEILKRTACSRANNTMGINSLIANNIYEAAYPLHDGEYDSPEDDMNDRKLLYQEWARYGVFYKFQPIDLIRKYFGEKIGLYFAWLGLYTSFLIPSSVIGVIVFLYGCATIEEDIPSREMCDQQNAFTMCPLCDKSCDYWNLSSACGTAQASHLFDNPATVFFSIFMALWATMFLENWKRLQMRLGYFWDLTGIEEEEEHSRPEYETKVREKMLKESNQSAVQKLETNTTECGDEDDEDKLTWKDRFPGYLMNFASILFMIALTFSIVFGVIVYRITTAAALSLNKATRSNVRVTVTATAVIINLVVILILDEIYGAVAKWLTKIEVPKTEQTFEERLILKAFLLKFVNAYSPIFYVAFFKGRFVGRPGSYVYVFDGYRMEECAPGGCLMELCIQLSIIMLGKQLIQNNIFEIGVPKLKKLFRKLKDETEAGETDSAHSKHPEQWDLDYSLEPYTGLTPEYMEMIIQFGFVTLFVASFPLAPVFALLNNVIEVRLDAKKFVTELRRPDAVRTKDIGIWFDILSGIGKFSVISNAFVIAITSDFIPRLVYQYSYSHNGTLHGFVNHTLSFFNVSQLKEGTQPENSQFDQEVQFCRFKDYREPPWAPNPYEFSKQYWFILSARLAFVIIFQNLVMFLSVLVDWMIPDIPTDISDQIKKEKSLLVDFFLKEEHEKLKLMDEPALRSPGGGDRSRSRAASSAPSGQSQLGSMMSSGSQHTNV

Anoctamin-1 = target: T2, Anoctamin-1 (Homo sapiens, UniProt Q5XXA6); assay: Inhibition of YFP-fused ANO1 (unknown origin) expressed in FRT cells after 20 mins by fluorescence quenching method; type: cell-based
T2 sequence (Q5XXA6 whole entry): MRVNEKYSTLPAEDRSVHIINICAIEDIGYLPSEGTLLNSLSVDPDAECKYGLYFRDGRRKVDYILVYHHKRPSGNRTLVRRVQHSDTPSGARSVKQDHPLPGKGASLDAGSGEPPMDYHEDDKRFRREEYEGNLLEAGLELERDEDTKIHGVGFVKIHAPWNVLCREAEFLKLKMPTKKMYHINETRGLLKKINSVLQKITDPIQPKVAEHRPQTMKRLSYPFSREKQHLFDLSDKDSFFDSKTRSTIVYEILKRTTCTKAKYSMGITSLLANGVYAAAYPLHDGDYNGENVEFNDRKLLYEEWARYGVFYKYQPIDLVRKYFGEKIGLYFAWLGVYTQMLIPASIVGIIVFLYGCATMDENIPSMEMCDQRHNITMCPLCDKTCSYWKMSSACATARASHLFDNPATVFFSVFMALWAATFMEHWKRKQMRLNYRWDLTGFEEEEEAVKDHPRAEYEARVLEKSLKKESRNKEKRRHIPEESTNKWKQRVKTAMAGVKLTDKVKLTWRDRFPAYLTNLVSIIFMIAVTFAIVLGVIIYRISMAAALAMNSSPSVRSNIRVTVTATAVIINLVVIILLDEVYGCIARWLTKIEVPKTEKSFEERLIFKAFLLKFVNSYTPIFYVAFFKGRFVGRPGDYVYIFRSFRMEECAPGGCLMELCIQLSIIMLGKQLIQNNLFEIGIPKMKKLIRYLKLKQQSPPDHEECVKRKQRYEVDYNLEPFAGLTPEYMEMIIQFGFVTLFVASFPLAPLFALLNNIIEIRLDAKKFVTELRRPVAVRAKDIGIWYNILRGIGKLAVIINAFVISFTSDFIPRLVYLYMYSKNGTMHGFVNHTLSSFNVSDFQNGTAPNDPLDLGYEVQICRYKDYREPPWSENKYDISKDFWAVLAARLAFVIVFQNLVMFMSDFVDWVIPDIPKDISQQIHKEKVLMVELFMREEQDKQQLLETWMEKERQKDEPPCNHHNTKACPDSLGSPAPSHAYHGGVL

ANO2 (Anoctamin-2) = target: T3, ANO2 (Anoctamin-2) (Homo sapiens, UniProt Q9NQ90); assay: Inhibition of YFP-fused ANO2 (unknown origin) expressed in FRT cells after 20 mins by fluorescence quenching method relative to untreated control; type: cell-based; parameters: concentration or dose not given beside the values; details: FRT cells expressing YFP-fused ANO2
T3 sequence (Q9NQ90 whole entry): T1 sequence (Q9NQ90 whole entry)
How it was run: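 FRT cells stably co-expressing YFP-H148Q/I152L/F46L and ANO1 or ANO2, seeded 2×10^4 per well and grown 48 h. After PBS washes, compound given for 20 min. At 2 s, 70 mM I⁻ solution containing 200 µM ATP added; fluorescence read every 0.4 s for 6 s. Inhibition taken from initial slope of quenching; mean ± S.E., n = 3.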

[1] = Half life in rat plasma at 5 uM by LC-MS/MS analysis; type: ADME, cell-free
How it was run: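 Compound at 5 µM final in rat plasma, shaken at 37 °C and sampled at 0, 30, 60, 120 and 240 min. Reaction stopped with three volumes of ice-cold acetonitrile and protein spun out. Supernatant analysed by LC-MS/MS on a C18 column with formic acid/water–ACN mobile phase. Percent parent remaining taken from peak areas; n = 3.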

[2] = target: T4, Anoctamin-1 (Homo sapiens) (UniProt Q5XXA6); assay: Inhibition of ANO1 (unknown origin) expressed in FRT cells assessed as reduction in ATP-induced chloride current after 20 mins by electrophysiological assay; type: cell-based
T4 sequence (whole entry): T2 sequence (Q5XXA6 whole entry)

[3] = target: Cystic fibrosis transmembrane conductance regulator (Homo sapiens, UniProt P13569); assay: Inhibition of wild type human CFTR expressed in FRT cells assessed as reduction in forskolin-induced chloride current at 30 to 100 uM after 20 mins by electrophysiological assay; type: cell-based
How it was run: (§1)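 Ussing chamber, FRT monolayers expressing ANO1, ANO2 or human WT-CFTR. Basolateral side permeabilised with amphotericin B (250 µg/mL) in HCO3⁻-buffered solution, pH 7.4; apical side half-Cl⁻ (65 mM NaCl replaced by gluconate). Run at 37 °C under 95% O2/5% CO2. Compound applied apically for 20 min, then ANO1/2 activated with 100 µM ATP or CFTR with 20 µM forskolin. Apical current recorded; n = 3–6.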

Homo sapiens [4] = species on record: Homo sapiens; assay: Selectivity for ANO1 (unknown origin) over ANO2 (unknown origin)
Homo sapiens [5] = species on record: Homo sapiens; assay: Selectivity for ANO1 (unknown origin) over wild type human CFTR
PC-3 [6] = assay: Cytotoxicity against human PC3 cells assessed as reduction in cell viability after 48 hrs by MTS assay; type: functional, cell-based
How it was run: (§2)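 PC3, MCF7 and BxPC3 cells grown in RPMI1640 with 10% FBS, plated and held 24 h in 2% FBS medium. At about 20% confluency, compound added at 0.01–30 µM for 48 h, with medium and compound replaced every 24 h. MTS reagent applied for 1 h and formazan absorbance read at 490 nm; mean ± S.E., n = 3.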

MCF7 [7] = assay: Cytotoxicity against human MCF7 cells assessed as reduction in cell viability after 48 hrs by MTS assay; type: functional, cell-based; how it was run: as §2
BXPC-3 [8] = assay: Cytotoxicity against human BxPC3 cells assessed as reduction in cell viability after 48 hrs by MTS assay; type: functional, cell-based; how it was run: as §2
PC-3 [9] = assay: Inhibition of ANO1 protein expression level in human PC3 cells at 3 to 10 uM after 24 hrs by Western blot analysis; type: functional, cell-based
How it was run: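 PC3 cells exposed to compound for 24 h and lysed in NP-40/deoxycholate buffer with protease and phosphatase inhibitors. Lysate cleared at 15000 g, resolved on 4–12% Tris-glycine gel and transferred to PVDF. Blocked in 4% milk/TBST, probed with anti-ANO1 (1:500) then anti-rabbit secondary (1:2000), and detected by ECL.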

[10] = target: CFTR (cystic fibrosis transmembrane conductance regulator) (Homo sapiens, UniProt P13569); assay: Inhibition of wild type human CFTR expressed in FRT cells assessed as reduction in forskolin-induced chloride current at 10 uM after 20 mins by electrophysiological assay; type: cell-based; details: FRT cells expressing wild type human CFTR; how it was run: as §1
PC-3 [11] = assay: Cytotoxicity against human PC3 cells assessed as reduction in cell viability at 10 uM after 48 hrs by MTS assay; type: functional, cell-based; how it was run: as §2
MCF7 [12] = assay: Cytotoxicity against human MCF7 cells assessed as reduction in cell viability at 10 uM after 48 hrs by MTS assay; type: functional, cell-based; how it was run: as §2
BXPC-3 [13] = assay: Cytotoxicity against human BxPC3 cells assessed as reduction in cell viability at 10 uM after 48 hrs by MTS assay; type: functional, cell-based; how it was run: as §2

CFTR (cystic fibrosis transmembrane conductance regulator), sequence (P13569 whole entry): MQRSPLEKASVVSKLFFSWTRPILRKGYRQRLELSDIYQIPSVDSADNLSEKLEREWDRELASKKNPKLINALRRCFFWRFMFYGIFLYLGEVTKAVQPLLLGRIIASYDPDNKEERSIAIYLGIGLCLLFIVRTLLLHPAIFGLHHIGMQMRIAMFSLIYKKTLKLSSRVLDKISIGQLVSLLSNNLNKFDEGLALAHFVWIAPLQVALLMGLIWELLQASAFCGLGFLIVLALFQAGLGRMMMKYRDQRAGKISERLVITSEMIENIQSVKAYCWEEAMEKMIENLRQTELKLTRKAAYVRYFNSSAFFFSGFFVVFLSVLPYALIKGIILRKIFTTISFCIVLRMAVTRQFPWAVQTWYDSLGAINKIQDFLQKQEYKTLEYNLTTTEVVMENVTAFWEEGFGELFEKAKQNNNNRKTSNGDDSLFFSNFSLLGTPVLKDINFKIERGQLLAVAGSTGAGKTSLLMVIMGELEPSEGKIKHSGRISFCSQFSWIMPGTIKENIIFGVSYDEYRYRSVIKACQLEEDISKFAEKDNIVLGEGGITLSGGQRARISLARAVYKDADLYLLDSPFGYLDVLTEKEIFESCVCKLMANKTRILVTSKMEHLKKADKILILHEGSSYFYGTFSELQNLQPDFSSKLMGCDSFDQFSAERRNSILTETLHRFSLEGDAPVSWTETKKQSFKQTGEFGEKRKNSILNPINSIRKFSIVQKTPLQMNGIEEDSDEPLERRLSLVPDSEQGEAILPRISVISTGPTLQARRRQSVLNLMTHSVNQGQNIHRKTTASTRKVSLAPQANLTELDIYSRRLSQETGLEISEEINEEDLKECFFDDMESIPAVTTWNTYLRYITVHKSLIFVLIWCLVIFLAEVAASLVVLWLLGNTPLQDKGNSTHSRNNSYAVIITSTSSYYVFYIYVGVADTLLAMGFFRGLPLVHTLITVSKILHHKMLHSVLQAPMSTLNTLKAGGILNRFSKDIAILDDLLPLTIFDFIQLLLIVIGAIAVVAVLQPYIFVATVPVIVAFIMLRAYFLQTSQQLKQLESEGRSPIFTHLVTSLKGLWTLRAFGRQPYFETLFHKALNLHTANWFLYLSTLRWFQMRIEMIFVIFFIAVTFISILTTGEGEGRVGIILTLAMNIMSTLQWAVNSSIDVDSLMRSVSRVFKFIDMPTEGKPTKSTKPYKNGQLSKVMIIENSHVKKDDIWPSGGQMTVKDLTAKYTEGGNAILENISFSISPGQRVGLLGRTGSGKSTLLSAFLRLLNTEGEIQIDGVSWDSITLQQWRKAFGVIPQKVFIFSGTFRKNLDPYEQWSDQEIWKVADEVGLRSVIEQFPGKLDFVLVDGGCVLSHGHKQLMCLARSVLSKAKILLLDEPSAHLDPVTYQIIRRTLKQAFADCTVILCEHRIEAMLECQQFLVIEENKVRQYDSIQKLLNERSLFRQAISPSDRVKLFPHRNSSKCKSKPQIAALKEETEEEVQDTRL
Cystic fibrosis transmembrane conductance regulator, sequence (P13569 whole entry): as above

| SMILES | IC50 (Anoctamin-2; read-out: IC50) | IC50 (Anoctamin-1; read-out: IC50) | IC50 (Anoctamin-2) | inhibition at 20 min (ANO2 (Anoctamin-2)) | further results |
| --- | --- | --- | --- | --- | --- |
| Cc1cc(Cl)ccc1OCc1nnc(-c2ccccc2F)o1 | > 100 µM |  |  |  |  |
| Cc1cc(Cl)ccc1OCC(=O)N/N=C/c1ccccc1F |  | 0.89 µM | Not Active | < 20% |  |
| Cc1cc(Cl)ccc1OC(C)(C)C(=O)N/N=C/c1ccccc1OC(F)(F)F | > 100 µM |  |  |  | IC50 (Anoctamin-1): Not Active |
| Cc1cc(Cl)ccc1OCC(=O)N/N=C/c1cccc(F)c1 |  | > 100 µM | Not Active | < 20% |  |
| Cc1cc(Cl)ccc1OC(C)C(=O)N/N=C/c1ccccc1OC(F)(F)F (configuration not stated) |  | > 100 µM | Not Active |  |  |
| COc1ccccc1-c1nnc(-c2cc3cc(Cl)ccc3o2)o1 | > 100 µM | > 100 µM |  |  |  |
| Cc1cc(Cl)ccc1OCC(=O)N/N=C/c1ccccc1C(F)(F)F |  |  | Not Active | < 20% |  |
| Cc1cc(Cl)ccc1OCc1nnc(-c2ccccc2OC(F)(F)F)o1 |  | > 100 µM | Not Active | < 20% |  |
| COc1ccccc1/C=N/NC(=O)COc1ccc(Cl)cc1C |  |  |  |  | half-life at 5 µM [1]: 0.533 h |
| Cc1cc(Cl)ccc1OCC(=O)N/N=C/c1ccccc1OC(F)(F)F |  |  | Not Active | < 20% | inhibition [2]: Dose-dependent effect; inhibition (INH) [3]: Not Active; Selectivity ratio (Homo sapiens [4]): > 1000; Selectivity ratio (Homo sapiens [5]): > 1000; Activity (PC-3 [6]): Dose-dependent effect; Activity (MCF7 [7]): Dose-dependent effect; Activity (BXPC-3 [8]): Dose-dependent effect; inhibition (PC-3 [9]): Active; half-life at 5 µM [1]: 1.73 h |
| Cc1cc(Cl)ccc1OCc1nnc(-c2cccc(F)c2)o1 | > 100 µM | > 100 µM |  |  |  |
| COc1ccccc1CNNC(=O)COc1ccc(Cl)cc1C | > 100 µM |  |  |  |  |
| Cc1cc(Cl)ccc1OC(F)(F)C(=O)N/N=C/c1ccccc1OC(F)(F)F | > 100 µM | > 100 µM |  |  |  |
| Cc1cc(Cl)ccc1OCc1nnc(-c2cccc(OC(F)(F)F)c2)o1 |  | > 100 µM | Not Active | < 20% |  |
| C/C(=N\NC(=O)COc1ccc(Cl)cc1C)c1ccccc1OC(F)(F)F | > 100 µM |  |  |  |  |
| COc1ccccc1/C=N/NC(=O)c1cc2cc(Cl)ccc2o1 | > 100 µM | > 100 µM |  |  |  |
| O=C(O)c1ccc(/C=C2/SC(=S)N(c3cccc(C(F)(F)F)c3)C2=O)cc1 |  |  |  |  | inhibition at 20 min, 10 µM [10]: 100% |
| Cc1cc(Cl)ccc1OCC(=O)N/N=C/c1ccccn1 | > 100 µM |  |  |  |  |
| COc1cccc(/C=N/NC(=O)COc2ccc(Cl)cc2C)c1 |  | > 100 µM | Not Active | < 20% |  |
| Cc1cc(Cl)ccc1OCc1nnc(-c2ccccn2)o1 |  | > 100 µM | Not Active | < 20% |  |
| COc1cccc(-c2nnc(COc3ccc(Cl)cc3C)o2)c1 | > 100 µM | > 100 µM |  |  |  |
| Cc1cc(Cl)ccc1OCc1nnc(-c2ccco2)o1 | > 100 µM |  |  |  |  |
| Cc1cc(Cl)ccc1OCC(=O)N/N=C/c1ccco1 |  |  | Not Active | < 20% |  |
| Cc1cc(Cl)ccc1OCC(=O)N/N=C/c1cccc(OC(F)(F)F)c1 |  | > 100 µM | Not Active | < 20% | Activity (PC-3 [11]): inactive; Activity (MCF7 [12]): inactive; Activity (BXPC-3 [13]): inactive |
| Cc1cc(Cl)ccc1OCc1nnc(-c2ccccc2C(F)(F)F)o1 | > 100 µM | > 100 µM |  |  |  |
